In ChEMBL document CHEMBL3813633, “2-Aryl-8-aza-3-deazaadenosine analogues of 5'-O-[N-(salicyl)sulfamoyl]adenosine: Nucleoside antibiotics that block siderophore biosynthesis in Mycobacterium tuberculosis” (Bioorg Med Chem, 2016):
Values after ≈ are worked out from the molar mass of the structure shown. Active and inactive are the calls of the source. The rule behind the calls is not given here.

Tests used:
[1] = test system: Mycobacterium tuberculosis; experiment: Antibacterial activity against Mycobacterium tuberculosis H37Rv under iron-deficient condition after 10 to 14 days by broth microdilution method; assay type: functional
How it was run: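 M. tuberculosis H37Rv broth microdilution in iron-deficient GAST (GAS medium without ferric ammonium citrate, pH 6.6). Compounds were added from DMSO stocks, with isoniazid as positive control and DMSO as negative control. Initial density was 10^4–10^5 cells/assay at 37 °C. Growth was read as OD620 at 10–14 days, when controls reached OD620 0.2–0.3. MIC was determined in triplicate.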

[2] = test system: Mycobacterium tuberculosis; experiment: Antibacterial activity against Mycobacterium tuberculosis H37Rv at 50 uM under iron-replete condition after 10 to 14 days by broth microdilution method; assay type: functional, organism-based

| SMILES | MIC [1] | Activity [2] |
| --- | --- | --- |
| Cc1ccc(-c2cc3c(nnn3[C@@H]3O[C@H](COS(=O)(=O)NC(=O)c4ccccc4O)[C@@H](O)[C@H]3O)c(N)n2)cc1 | 25 µM (≈ 13.9 µg/mL) | inactive |
| Nc1nc(-c2ccc(C(F)(F)F)cc2)cc2c1nnn2[C@@H]1O[C@H](COS(=O)(=O)NC(=O)c2ccccc2O)[C@@H](O)[C@H]1O | > 50 µM | inactive |
| Nc1nc(-c2ccc3ccccc3c2)cc2c1nnn2[C@@H]1O[C@H](COS(=O)(=O)NC(=O)c2ccccc2O)[C@@H](O)[C@H]1O | 12.5 µM (≈ 7.41 µg/mL) | inactive |
| Nc1nc(-c2ccc(F)cc2)cc2c1nnn2[C@@H]1O[C@H](COS(=O)(=O)NC(=O)c2ccccc2O)[C@@H](O)[C@H]1O | 19 µM (≈ 10.6 µg/mL) | inactive |
| COc1ccc2cc(-c3cc4c(nnn4[C@@H]4O[C@H](COS(=O)(=O)NC(=O)c5ccccc5O)[C@@H](O)[C@H]4O)c(N)n3)ccc2c1 | 19 µM (≈ 11.8 µg/mL) | inactive |
| Nc1nc(-c2ccccc2)cc2c1nnn2[C@@H]1O[C@H](COS(=O)(=O)NC(=O)c2ccccc2O)[C@@H](O)[C@H]1O | 25 µM (≈ 13.6 µg/mL) | inactive |
